Assay results taken from ChEMBL document CHEMBL5335784, “Discovery of a novel 1,3,4-oxadiazol-2-one-based NLRP3 inhibitor as a pharmacological agent to mitigate cardiac and metabolic complications in an experimental model of diet-induced metaflammation” (Eur J Med Chem, 2023).

How the values were obtained:
[1] = Cytotoxicity against human THP-1 cells assessed as reduction in cell viability measured after 72 hr by MTT assay; assay type: toxicity, cell-based; conditions: read-out: TC50
Summary of the method: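 Undifferentiated THP-1 cells exposed to 0.1–100 μM compound for 72 h. Viability read by MTT reduction at 570 nm. TC50 from concentration–response; three experiments.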

[2] = n-Octanol/water distribution coefficient, log D of the compound at pH 7.4 measured after 4 hrs by shake flask method; assay type: physicochemical
Summary of the method: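 Shake-flask at room temperature between n-octanol and 50 mM phosphate buffer pH 7.4, ionic strength 0.15 M KCl. Phases were pre-saturated by 4 h shaking. Compound at about 0.1 mg/ml in buffer, shaken about 20 min with n-octanol, then centrifuged at 10000 rpm for 10 min.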

[3] = Metabolic stability of the compound in human THP-1 cells at 100 uM measured after 24 hrs by RP-HPLC analysis; assay type: ADME, cell-based; conditions: thp-1, 24 h
Summary of the method: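 Lysate from PMA-differentiated THP-1 cells (RIPA buffer) at 37 °C with compound at 100 μM, added from 10 mM DMSO stock. Aliquots deproteinized with CH3CN/0.1% TFA, centrifuged, filtered and quantified by RP-HPLC at 226/254 nm against external standards. Pseudo-first-order t1/2 from exponential decay fit; three independent experiments.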

[4] = Metabolic stability of the compound in human serum at 100 uM measured after 24 hrs by RP-HPLC analysis; assay type: ADME, cell-free
Summary of the method: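 Human male AB serum at 37 °C with compound at 100 μM (from 10 mM DMSO stock), sampled over 24 h. Aliquots deproteinized with CH3CN/0.1% TFA, centrifuged, filtered and analysed by RP-HPLC (phenyl column, 226/254 nm) with calibration 1-100 μM. Pseudo-first-order t1/2 from exponential decay fit.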

[5] = Stability of the compound in PBS at 100 uM at pH 7.4 measured after 24 hrs by RP-HPLC analysis; assay type: physicochemical; conditions: buffer, pH 7.4, 24 h
Summary of the method: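 Compound added from 10 mM DMSO stock to 50 mM PBS pH 7.4 at 37 °C. Sampled at intervals over 48 h and analysed by RP-HPLC with UV detection at 226/254 nm against calibration standards.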

Structure (SMILES) | CC50 at 72 h [1] [µM] | other results
CCOC(=O)C1CCCN(c2nnc(NC(=O)c3ccccc3Cl)s2)C1 (centres undefined) | 79.7 | 
CC(C)c1cc(Cl)cc(C(C)C)c1NC(=O)NS(=O)(=O)c1cc(C(C)(C)O)co1 | 92.5 | 
CCOC(=O)c1ccc(Cn2nc(Cc3ccccc3Cl)oc2=O)cc1 | > 100 | 
O=C(O)c1ccc(-c2nc(Cc3cccc(C(F)(F)F)c3)no2)cc1 | 27.3 | 
O=c1oc(Cc2ccccc2Cl)nn1Cc1nn[nH]n1 | > 100 | logD at 4 h [2]: -1.09
O=C(O)Cn1nc(Cc2ccccc2Cl)oc1=O | 94.6 | Stability [3]: Stable; logD at 4 h [2]: -1.66; Stability [4]: Stable; Stability [5]: Stable
COC(=O)c1ccc(-c2nc(Cc3cccc(C(F)(F)F)c3)no2)cc1 | > 100 | 
COc1ccc(Cn2nc(Cc3ccccc3Cl)oc2=O)cc1 | 64.8 | 
CC(C)(C)OC(=O)Cn1nc(Cc2ccccc2Cl)oc1=O | 98.9 | logD at 4 h [2]: 3.1
COC(=O)c1ccc(-c2noc(Cc3cccc(C(F)(F)F)c3)n2)cc1 | 94.5 | 
COC(=O)c1ccc(-c2noc(Cc3ccccc3Cl)n2)cc1 | > 100 | 
CCOC(=O)CN(Cc1ccccc1)c1nnc(NC(=O)c2ccccc2Cl)s1 | 91.6 | 
CCOC(=O)CN(C)c1nnc(NC(=O)c2ccccc2Cl)s1 | 96.1 | 
